Data: ChEMBL document CHEMBL4219235, “Novel fatty acid chain modified GLP-1 derivatives with prolonged in vivo glucose-lowering ability and balanced glucoregulatory activity” (Bioorg Med Chem, 2018)

Tests used:
[1] = target: Glucagon-like peptide 1 receptor (Homo sapiens, UniProt P43220); assay: Agonist activity at recombinant human GLP1 receptor expressed in HEK293 cells assessed as cAMP accumulation by TR-FRET assay; type: functional, cell-based
[2] = target: Albumin (Homo sapiens, UniProt P02768); assay: Binding affinity to human serum albumin after 3 hrs by LC-MS/MS analysis; set-up: concentration or dose not given beside the values
Chain of Albumin (P02768 whole entry): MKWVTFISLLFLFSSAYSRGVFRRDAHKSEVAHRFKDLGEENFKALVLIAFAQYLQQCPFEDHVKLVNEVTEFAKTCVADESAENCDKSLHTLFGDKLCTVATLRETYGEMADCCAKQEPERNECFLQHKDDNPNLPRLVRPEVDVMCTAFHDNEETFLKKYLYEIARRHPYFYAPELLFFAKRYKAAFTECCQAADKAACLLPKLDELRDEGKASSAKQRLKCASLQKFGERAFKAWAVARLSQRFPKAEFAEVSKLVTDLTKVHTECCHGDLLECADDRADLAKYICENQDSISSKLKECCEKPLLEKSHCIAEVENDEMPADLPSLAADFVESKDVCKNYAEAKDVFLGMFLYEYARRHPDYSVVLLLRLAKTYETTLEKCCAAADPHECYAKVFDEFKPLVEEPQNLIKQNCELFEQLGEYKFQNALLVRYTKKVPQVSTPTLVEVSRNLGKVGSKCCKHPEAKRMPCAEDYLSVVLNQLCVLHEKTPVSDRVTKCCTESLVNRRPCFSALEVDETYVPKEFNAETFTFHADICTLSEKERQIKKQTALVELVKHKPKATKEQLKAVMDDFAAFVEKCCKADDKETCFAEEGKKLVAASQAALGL
Summary of the method: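 HSA was coupled to NHS-activated Sepharose (6–7 mg HSA/mL wet resin); an inactivated albumin-free resin served as control. Peptide (100 µg/mL in PBS) was incubated with each resin for 3 h at 25 °C. After centrifugation, unbound peptide in the supernatant was quantified by LC-MS/MS.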

Chain of Glucagon-like peptide 1 receptor (P43220 whole entry): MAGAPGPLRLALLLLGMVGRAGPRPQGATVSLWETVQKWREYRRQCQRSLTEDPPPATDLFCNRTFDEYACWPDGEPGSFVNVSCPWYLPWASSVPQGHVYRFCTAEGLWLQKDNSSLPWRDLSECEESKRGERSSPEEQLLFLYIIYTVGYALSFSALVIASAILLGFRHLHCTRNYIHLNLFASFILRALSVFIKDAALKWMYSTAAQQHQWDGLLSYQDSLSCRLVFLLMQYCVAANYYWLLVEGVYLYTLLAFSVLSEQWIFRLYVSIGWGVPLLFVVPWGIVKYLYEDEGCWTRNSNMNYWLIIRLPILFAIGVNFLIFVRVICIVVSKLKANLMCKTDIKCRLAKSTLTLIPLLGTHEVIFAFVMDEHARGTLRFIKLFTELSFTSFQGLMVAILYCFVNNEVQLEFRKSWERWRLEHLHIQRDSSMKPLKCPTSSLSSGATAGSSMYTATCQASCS

Q: Which results are given for CC[C@H](C)[C@H](NC(=O)[C@H](Cc1ccccc1)NC(=O)[C@H](CCC(=O)O)NC(=O)[C@H](CCCCN)NC(=O)[C@H](C)NC(=O)[C@H](C)NC(=O)[C@H](CCC(N)=O)NC(=O)CNC(=O)[C@H](CCC(=O)O)NC(=O)[C@H](CC(C)C)NC(=O)[C@H](Cc1ccc(O)cc1)NC(=O)[C@H](CO)NC(=O)[C@H](CSC1CC(=O)N(CCC(=O)O)C1=O)NC(=O)[C@@H](NC(=O)[C@H](CC(=O)O)NC(=O)[C@H](CO)NC(=O)[C@@H](NC(=O)[C@H](Cc1ccccc1)NC(=O)[C@@H](NC(=O)CNC(=O)[C@H](CCC(=O)O)NC(=O)CNC(=O)[C@@H](N)Cc1cnc[nH]1)[C@@H](C)O)[C@@H](C)O)C(C)C)C(=O)N[C@@H](C)C(=O)N[C@@H](Cc1c[nH]c2ccccc12)C(=O)N[C@@H](CC(C)C)C(=O)N[C@H](C(=O)N[C@@H](CCCCN)C(=O)NCC(=O)N[C@@H](CCCNC(=N)N)C(N)=O)C(C)C (stereo partly drawn)?
A: EC50 [1]: 0.0056 nM; Activity [2]: 28.5%

Q: Which results are given for CC[C@H](C)[C@H](NC(=O)[C@H](Cc1ccccc1)NC(=O)[C@H](CCC(=O)O)NC(=O)[C@H](CCCCN)NC(=O)[C@H](C)NC(=O)[C@H](C)NC(=O)[C@H](CCC(N)=O)NC(=O)CNC(=O)[C@H](CCC(=O)O)NC(=O)[C@H](CC(C)C)NC(=O)[C@H](Cc1ccc(O)cc1)NC(=O)[C@H](CO)NC(=O)[C@H](CSC1CC(=O)N(CCCCCC(=O)O)C1=O)NC(=O)[C@@H](NC(=O)[C@H](CC(=O)O)NC(=O)[C@H](CO)NC(=O)[C@@H](NC(=O)[C@H](Cc1ccccc1)NC(=O)[C@@H](NC(=O)CNC(=O)[C@H](CCC(=O)O)NC(=O)CNC(=O)[C@@H](N)Cc1cnc[nH]1)[C@@H](C)O)[C@@H](C)O)C(C)C)C(=O)N[C@@H](C)C(=O)N[C@@H](Cc1c[nH]c2ccccc12)C(=O)N[C@@H](CC(C)C)C(=O)N[C@H](C(=O)N[C@@H](CCCCN)C(=O)NCC(=O)N[C@@H](CCCNC(=N)N)C(N)=O)C(C)C (stereo partly drawn)?
A: EC50 [1]: 0.0143 nM; Activity [2]: 37.4%

Q: CC[C@H](C)[C@H](NC(=O)[C@H](Cc1ccccc1)NC(=O)[C@H](CCC(=O)O)NC(=O)[C@H](CCCCN)NC(=O)[C@H](C)NC(=O)[C@H](C)NC(=O)[C@H](CCC(N)=O)NC(=O)CNC(=O)[C@H](CCC(=O)O)NC(=O)[C@H](CC(C)C)NC(=O)[C@H](Cc1ccc(O)cc1)NC(=O)[C@H](CO)NC(=O)[C@H](CO)NC(=O)[C@@H](NC(=O)[C@H](CC(=O)O)NC(=O)[C@H](CO)NC(=O)[C@@H](NC(=O)[C@H](Cc1ccccc1)NC(=O)[C@@H](NC(=O)CNC(=O)[C@H](CCC(=O)O)NC(=O)CNC(=O)[C@@H](N)Cc1cnc[nH]1)[C@@H](C)O)[C@@H](C)O)C(C)C)C(=O)N[C@@H](C)C(=O)N[C@@H](Cc1c[nH]c2ccccc12)C(=O)N[C@@H](CC(C)C)C(=O)N[C@H](C(=O)N[C@@H](CCCCN)C(=O)NCC(=O)N[C@@H](CCCNC(=N)N)C(=O)N[C@@H](CSC1CC(=O)N(CCCCCC(=O)O)C1=O)C(N)=O)C(C)C (stereo partly drawn) was tested. Which EC50 [1] did it give?
A: 0.0093 nM

Q: And the Activity [2]?
A: 34.1%

Q: How did the EC50 [1] turn out when CC[C@H](C)[C@H](NC(=O)[C@H](Cc1ccccc1)NC(=O)[C@H](CCC(=O)O)NC(=O)[C@H](CCCCN)NC(=O)[C@H](C)NC(=O)[C@H](C)NC(=O)[C@H](CCC(N)=O)NC(=O)CNC(=O)[C@H](CCC(=O)O)NC(=O)[C@H](CC(C)C)NC(=O)[C@H](Cc1ccc(O)cc1)NC(=O)[C@H](CO)NC(=O)[C@H](CSC1CC(=O)N(CCCCCCCCCCCC(=O)O)C1=O)NC(=O)[C@@H](NC(=O)[C@H](CC(=O)O)NC(=O)[C@H](CO)NC(=O)[C@@H](NC(=O)[C@H](Cc1ccccc1)NC(=O)[C@@H](NC(=O)CNC(=O)[C@H](CCC(=O)O)NC(=O)CNC(=O)[C@@H](N)Cc1cnc[nH]1)[C@@H](C)O)[C@@H](C)O)C(C)C)C(=O)N[C@@H](C)C(=O)N[C@@H](Cc1c[nH]c2ccccc12)C(=O)N[C@@H](CC(C)C)C(=O)N[C@H](C(=O)N[C@@H](CCCCN)C(=O)NCC(=O)N[C@@H](CCCNC(=N)N)C(N)=O)C(C)C (stereo partly drawn) was run?
A: 0.0263 nM

Q: What about the Activity [2] of the same compound?
A: 65.1%
